Screening results: PubChem, several laboratories
This is a sample that favours compounds with a hit; in the whole collection about 1.9% have one here.
pCIP destab – lowers stability of the mouse p/CIP coactivator protein. Q05BA5. F442A p/CIP-EGFP cells, EGFP fluorescence, 16 h. decrease of EGFP signal, % at 10 µM. actives 0.01% (n = 290,000);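 active = EGFP signal decrease of at least 30% at 10 µM or well 3 SD below plate mean, unless failing retest; inactive = the rest, including hits failing retest or dose response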
CTSL1 counter – counter-screen for PFM18AAP inhibitors: inhibitors of F. hepatica cathepsin L1. recombinant F. hepatica cathepsin L1, Z-Leu-Arg-MCA fluorescence. actives 0.49% (n = 300,000). AID 1906. inhibition, % at 5.96 µM;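 active = inhibition above the mean of all tested compounds plus 3 SD, set per screening campaign, cut at about 17% in these data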
VIM-2 inhibitor – blocks Pseudomonas aeruginosa VIM-2 metallo-beta-lactamase; purified VIM-2, nitrocefin hydrolysis, epi-absorbance fluorescence; inhibition, % at 5.6 µM; actives 0.89% (n = 290,000); AID 1527;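 active = inhibition above the mean of all tested compounds plus 3 SD, cutoff set per screening run, cut at about 7.5% in these data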;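 note: red hydrolysis product quenches plate fluorescence so inhibitors raise well fluorescence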
IMP-1 inhibitor – inhibitors of Pseudomonas aeruginosa IMP-1 metallo-beta-lactamase | purified IMP-1, nitrocefin hydrolysis, epi-absorbance fluorescence | inhibition, % at 5.6 µM | actives 0.45% (n = 290,000) | AID 1556;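 active = inhibition above the mean plus 3 SD of all compounds in the same screening run, cut at about 4.5% in these data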
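Test system: recombinant IMP-1 enzyme, purified / Medium: HEPES buffer pH 7.1 with ZnSO4 and Brij 35 / Doses: single dose, 5.6 µM / Times: 25 °C, 15 min preincubation, 25 min reaction / Detection: Epi-absorbance via hydrolysed-nitrocefin quenching of white-plate fluorescence, 480/530 nm, EDTA stop / Evaluation: percent inhibition from optical density relative to buffer-blank wells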
T cell HTS – T cell immune modulation candidate; response (vesicle binding), % at 7 µM; AID 2052; actives 0.068% (n = 330,000); 2C CD8+ T cell-vesicle binding, flow cytometry; active compounds read low;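 active = response, share of CD8 T cells binding vesicles, and their 90th percentile fluorescence all below set limits, cut at about 80% in these data, passing the limit was not always enough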;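 note: values below 100% mean blocked vesicle binding to the CD8+ T cells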
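Benchmarks: naked versus QL9-loaded vesicles / Assay system: purified 2C TCR transgenic mouse naive CD8+ T cells / Technique: high-throughput flow cytometry with anti-B7-1 and anti-CD8 staining / Timing: Cell–vesicle co-incubation 1.5 h at 37 °C, staining 20 min on ice / Read-out: percent CD8+ FL2 mean versus row control / Probe or stimulus: QL9-loaded Drosophila micro-vesicles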
SUMO HTRF inh – blocks human SUMOylation mediated by UBC9. P63279. HTRF SUMOylation assay, SAE1/SAE2 + UBC9, in vitro. inhibition, % at 35 µM. actives 0.36% (n = 290,000). AID 2006; in the data active = inhibition above about 50%, passing the limit was not always enough
Each line names hits and unclear results; the compound was inactive in the other large screens.

Cc1ncc(CO)c2c1Oc1nc(-c3ccccc3)nc(SCC(=O)N3CCCCC3)c1C2	none
COc1ccc(S(=O)(=O)Nc2ccc3c(c2)C(=O)N([C@H](C)CO)C[C@H](C)[C@@H](CN(C)C(=O)NC2CCCCC2)O3)cc1	none (no result: pCIP destab, CTSL1 counter, VIM-2 inhibitor, IMP-1 inhibitor, SUMO HTRF inh)
O=C(CCl)NC(Cc1c[nH]c2ccc(OCc3ccccc3)cc12)C(=O)O (stereo not given)	none
CCCNC(=O)NC(=O)CSc1nncs1	none
O=C(COC(=O)C1CC2CCCC(C1)C2=O)Nc1ccccc1 (stereo not given)	none (no result: pCIP destab, CTSL1 counter, VIM-2 inhibitor, IMP-1 inhibitor, SUMO HTRF inh)
CCCCOc1ccc(-c2nc(SCC(N)=O)n[nH]2)cc1	IMP-1 inhibitor 5.2
CC(O)c1nc2ccc(C(=O)O)cc2[nH]1 (stereo not given)	IMP-1 inhibitor 8.7
Cc1cc(C)c(S(=O)(=O)N2CCOC2CNC(=O)C(=O)NCCCn2ccnc2)c(C)c1 (stereo not given)	IMP-1 inhibitor 7.0
O=C(NCc1nnnn1-c1ccc(F)c(F)c1)c1ccc2c(c1)OCO2	none (no result: pCIP destab, VIM-2 inhibitor, IMP-1 inhibitor, SUMO HTRF inh)
COc1ccc(CCN2C(=O)c3ccccc3NC2c2cc(Cl)c(O)c(OC)c2)cc1 (stereo not given)	none
COc1ccc(-c2cc(-c3ccccc3)nc(N3CCCC3)n2)cc1OC	IMP-1 inhibitor 4.8
O=C(CS(=O)Cc1ccccc1Cl)Nc1ccccc1Cl (stereo not given)	none
CCOc1ccc(C2/C(=C(\O)c3ccc4c(c3)OCCO4)C(=O)C(=O)N2Cc2cccnc2)cc1OCC (stereo not given)	none
Cc1cccn2c(=O)c3cc(C(=O)NC4CCCCC4)n(C)c3nc12	none
Cc1c(OCC(=O)NCC2CCC(C(=O)O)CC2)ccc2c3c(c(=O)oc12)CCC3 (stereo not given)	VIM-2 inhibitor 9.4
Cn1c2ccccc2c2c(C(=O)O)cn(C3CCCC3)c(=O)c21	CTSL1 counter 17.8
O=C(O)C1CCC(Cn2c(SCc3cc(=O)n4ccccc4n3)nc3ccsc3c2=O)CC1 (stereo not given)	none
COc1cc(C2NC(=O)NC3=C2C(=O)OC3)cc(OC)c1OC (stereo not given)	none
CC(=O)OCCCNc1cc(Sc2nc3ccccc3s2)c2nonc2c1[N+](=O)[O-]	SUMO HTRF inh 91.9
CC(C)CC1=C/C(=C/c2ccc(-c3ccccc3)o2)C(=O)O1	IMP-1 inhibitor 4.9
CN(C)/C=C1/C=C(c2ccccc2)OC1=O	none
CCOC(=O)N1CCC(Nc2c(NCCCOC)c(=O)c2=O)CC1	none
CCOC(=O)COc1ccc2c3c(c(=O)oc2c1C)CCC3	VIM-2 inhibitor 8.1
O=C(N/N=C/c1ccco1)c1ccc(NC(=O)c2ccc(Cl)cc2)cc1	none
Cc1ccc(N(C(=O)CCl)C(C(=O)NC2CCCCC2)c2cccnc2)cc1C (stereo not given)	CTSL1 counter 18
COC(=O)c1cc(C)sc1NC(=O)c1ccco1	VIM-2 inhibitor 8.1
Cc1csc(CN(C)C(=O)C2CCC(=O)N(CCN(C)C)C2)n1 (stereo not given)	CTSL1 counter 19.1
O=C(NC1CCCCC1)C(c1ccc(O)c(O)c1)N(C(=O)Cn1nnc2ccccc21)c1cccc(O)c1 (stereo not given)	IMP-1 inhibitor 11
O=C(Nc1cc2c3c(c1)CC(=O)N3CCC2)c1ccc(Br)o1	none (no result: pCIP destab, VIM-2 inhibitor, IMP-1 inhibitor, SUMO HTRF inh)
O=C(CCCN1C(=O)/C(=C\c2cccs2)SC1=S)Nc1ccc(C(=O)O)cc1	none
Cc1cc(C)c2c(n1)sc1c(N3CCN(CCO)CC3)ncnc12	VIM-2 inhibitor 12
O=C(NC1CCCC1)c1cccc(S(=O)(=O)N2CCOCC2)c1	none (no result: pCIP destab, CTSL1 counter, VIM-2 inhibitor, IMP-1 inhibitor, SUMO HTRF inh)
NC(=O)C1CCN(CC(=O)Nc2cccc(C(=O)Nc3cccc(C(F)(F)F)c3)c2)CC1	none
CN1CCc2c(OCc3ccc(F)cc3)cccc2C1=O	IMP-1 inhibitor 22.7
CCc1cc(C(=O)OC)c(NC(=O)CCC(=O)O)s1	IMP-1 inhibitor 14.8
Oc1c(Br)cc(Br)cc1/C=N/NC(=S)N[C@H]1CC2C=CC1C2 (stereo not given in full)	SUMO HTRF inh 57.8
CC(=O)c1cc(NC(=O)c2ccccc2)c(=O)oc1C	none
CCOc1ccc(NC(=O)CCS(=O)(=O)c2ccc(Br)cc2)cc1	IMP-1 inhibitor 15.9
CC(C)C(NC(=O)c1ccccc1)C(=O)OCn1nnc2ccccc2c1=O (stereo not given)	none (no result: pCIP destab, CTSL1 counter, VIM-2 inhibitor, IMP-1 inhibitor, SUMO HTRF inh)
Cc1nc(NCC(c2ccccc2)N(C)C)c2c(C)c(C)sc2n1 (stereo not given)	VIM-2 inhibitor 7.8
